Source: ChEMBL document CHEMBL4251567 (Eur J Med Chem, 2018)

Columns and labels:
[1] = molecular target: Histone deacetylase 3 (Homo sapiens) (UniProt O15379); experiment: Inhibition of HDAC3 in human HeLa-S3 cell lysates assessed as remaining activity at 4 x 10^-5 M preincubated for 15 mins followed by HDAC-Glo substrate addition measured after 30 to 40 mins by […] relative to control
Outline: (§1)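 Antibody-capture (ELISA-type) assay: HDAC antibody coated in carbonate/bicarbonate buffer pH 9.4, wells blocked with 5% milk in TBST. HeLa-S3 lysate added at 1 mg/mL for HDAC3, 1 h at 4 °C, then washed. Inhibitor in DMSO preincubated 15 min at RT in HDAC-Glo buffer. HDAC-Glo reagent added, luminescence read after 30-40 min. Concentrations are final. Background = no-antibody well; activity given as % of DMSO control.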

[2] = molecular target: Histone deacetylase 1 (Homo sapiens) (UniProt Q13547); experiment: Inhibition of HDAC1 in human HeLa-S3 cell lysates assessed as remaining activity at 1 x 10^-5 M preincubated for 15 mins followed by HDAC-Glo substrate addition measured after 30 to 40 mins by fluorimetric method relative to control
Chain of Histone deacetylase 1 (Homo sapiens) (Q13547 whole entry): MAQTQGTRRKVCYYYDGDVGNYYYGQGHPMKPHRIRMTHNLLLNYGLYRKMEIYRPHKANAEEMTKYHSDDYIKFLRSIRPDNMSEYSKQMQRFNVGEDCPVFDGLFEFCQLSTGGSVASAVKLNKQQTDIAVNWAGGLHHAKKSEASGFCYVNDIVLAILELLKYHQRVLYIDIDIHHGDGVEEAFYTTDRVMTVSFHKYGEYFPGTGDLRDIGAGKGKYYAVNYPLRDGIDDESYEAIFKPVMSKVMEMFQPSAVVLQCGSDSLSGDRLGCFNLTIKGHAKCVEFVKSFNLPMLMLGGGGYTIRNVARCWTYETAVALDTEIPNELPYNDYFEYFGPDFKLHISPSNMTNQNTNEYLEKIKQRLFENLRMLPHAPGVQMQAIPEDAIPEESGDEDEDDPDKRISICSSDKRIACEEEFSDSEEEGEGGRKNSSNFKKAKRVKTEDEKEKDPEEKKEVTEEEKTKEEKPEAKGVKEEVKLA
Outline: (§2)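 HDAC1 was captured from HeLa-S3 lysate (100 μg/mL) onto wells precoated with anti-HDAC1 antibody (10 μg/mL, carbonate buffer pH 9.4) and milk-blocked, 1 h at 4 °C, then washed. Inhibitor in DMSO was added in HDAC-Glo buffer for 15 min at room temperature. HDAC-Glo reagent was added and luminescence read after 30-40 min. Concentrations are final. No-antibody background subtracted; % of DMSO control.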

[3] = molecular target: Histone deacetylase 3 (Homo sapiens) (UniProt O15379); experiment: Inhibition of HDAC3 in human HeLa-S3 cell lysates assessed as remaining activity at 5 x 10^-6 M preincubated for 15 mins followed by HDAC-Glo substrate addition measured after 30 to 40 mins by […] relative to control; outline: as §1
[4] = molecular target: Histone deacetylase 2 (Homo sapiens) (UniProt Q92769); experiment: Inhibition of HDAC2 in human HeLa-S3 cell lysates assessed as remaining activity at 2 x 10^-5 M preincubated for 15 mins followed by HDAC-Glo substrate addition measured after 30 to 40 mins by fluorimetric method relative to control
Chain of Histone deacetylase 2 (Homo sapiens) (Q92769 whole entry, canonical isoform): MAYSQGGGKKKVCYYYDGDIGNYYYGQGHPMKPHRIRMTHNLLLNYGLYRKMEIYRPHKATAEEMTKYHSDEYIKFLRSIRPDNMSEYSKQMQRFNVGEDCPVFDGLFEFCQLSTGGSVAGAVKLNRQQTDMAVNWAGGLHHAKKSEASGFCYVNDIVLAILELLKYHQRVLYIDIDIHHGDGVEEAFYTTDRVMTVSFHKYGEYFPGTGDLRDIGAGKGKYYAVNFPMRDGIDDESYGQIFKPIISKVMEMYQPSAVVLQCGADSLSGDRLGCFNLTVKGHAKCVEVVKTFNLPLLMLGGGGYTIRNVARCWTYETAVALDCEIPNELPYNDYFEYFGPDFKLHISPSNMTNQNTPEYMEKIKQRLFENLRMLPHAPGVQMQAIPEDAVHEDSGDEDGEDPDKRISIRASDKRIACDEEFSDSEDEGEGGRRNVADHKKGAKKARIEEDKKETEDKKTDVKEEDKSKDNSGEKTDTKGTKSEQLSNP
Outline: (§3)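 Same antibody-capture format as the other class I isoforms. HeLa-S3 lysate added at 100 μg/mL for HDAC1 and HDAC2, 1 h at 4 °C, then washed. Inhibitor in DMSO preincubated 15 min at RT; HDAC-Glo reagent added and luminescence read after 30-40 min. Concentrations are final. Signal corrected against a well without antibody; activity expressed as % of DMSO control.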

[5] = molecular target: Histone deacetylase 1 (Homo sapiens) (UniProt Q13547); experiment: Inhibition of HDAC1 in human HeLa-S3 cell lysates assessed as remaining activity at 8 x 10^-5 M preincubated for 15 mins followed by HDAC-Glo substrate addition measured after 30 to 40 mins by […] relative to control
[6] = molecular target: Histone deacetylase 1 (Homo sapiens) (UniProt Q13547); experiment: Inhibition of HDAC1 in human HeLa-S3 cell lysates assessed as remaining activity at 5 x 10^-6 M preincubated for 15 mins followed by HDAC-Glo substrate addition measured after 30 to 40 mins by […] relative to control; outline: as §2
[7] = molecular target: Histone deacetylase 3 (Homo sapiens) (UniProt O15379); experiment: Inhibition of HDAC3 in human HeLa-S3 cell lysates assessed as remaining activity at 2 x 10^-5 M preincubated for 15 mins followed by HDAC-Glo substrate addition measured after 30 to 40 mins by […] relative to control; outline: as §1
[8] = molecular target: Histone deacetylase 1 (Homo sapiens) (UniProt Q13547); experiment: Inhibition of HDAC1 in human HeLa-S3 cell lysates assessed as remaining activity at 2 x 10^-5 M preincubated for 15 mins followed by HDAC-Glo substrate addition measured after 30 to 40 mins by […] relative to control; outline: as §2
[9] = molecular target: Histone deacetylase 2 (Homo sapiens) (UniProt Q92769); experiment: Inhibition of HDAC2 in human HeLa-S3 cell lysates assessed as remaining activity at 5 x 10^-6 M preincubated for 15 mins followed by HDAC-Glo substrate addition measured after 30 to 40 mins by […] relative to control; outline: as §3
[10] = molecular target: Histone deacetylase 3 (Homo sapiens) (UniProt O15379); experiment: Inhibition of HDAC3 in human HeLa-S3 cell lysates assessed as remaining activity at 8 x 10^-5 M preincubated for 15 mins followed by HDAC-Glo substrate addition measured after 30 to 40 mins by […] relative to control; outline: as §1
[11] = molecular target: T1, Protein deacetylase HDAC6 (Homo sapiens) (UniProt Q9UBN7); experiment: Inhibition of HDAC6 in human HeLa-S3 cell lysates assessed as remaining activity at 1.25 x 10^-8 M preincubated for 15 mins followed by HDAC-Glo substrate addition measured after 30 to 40 mins by […] relative to control
T1 sequence (whole entry): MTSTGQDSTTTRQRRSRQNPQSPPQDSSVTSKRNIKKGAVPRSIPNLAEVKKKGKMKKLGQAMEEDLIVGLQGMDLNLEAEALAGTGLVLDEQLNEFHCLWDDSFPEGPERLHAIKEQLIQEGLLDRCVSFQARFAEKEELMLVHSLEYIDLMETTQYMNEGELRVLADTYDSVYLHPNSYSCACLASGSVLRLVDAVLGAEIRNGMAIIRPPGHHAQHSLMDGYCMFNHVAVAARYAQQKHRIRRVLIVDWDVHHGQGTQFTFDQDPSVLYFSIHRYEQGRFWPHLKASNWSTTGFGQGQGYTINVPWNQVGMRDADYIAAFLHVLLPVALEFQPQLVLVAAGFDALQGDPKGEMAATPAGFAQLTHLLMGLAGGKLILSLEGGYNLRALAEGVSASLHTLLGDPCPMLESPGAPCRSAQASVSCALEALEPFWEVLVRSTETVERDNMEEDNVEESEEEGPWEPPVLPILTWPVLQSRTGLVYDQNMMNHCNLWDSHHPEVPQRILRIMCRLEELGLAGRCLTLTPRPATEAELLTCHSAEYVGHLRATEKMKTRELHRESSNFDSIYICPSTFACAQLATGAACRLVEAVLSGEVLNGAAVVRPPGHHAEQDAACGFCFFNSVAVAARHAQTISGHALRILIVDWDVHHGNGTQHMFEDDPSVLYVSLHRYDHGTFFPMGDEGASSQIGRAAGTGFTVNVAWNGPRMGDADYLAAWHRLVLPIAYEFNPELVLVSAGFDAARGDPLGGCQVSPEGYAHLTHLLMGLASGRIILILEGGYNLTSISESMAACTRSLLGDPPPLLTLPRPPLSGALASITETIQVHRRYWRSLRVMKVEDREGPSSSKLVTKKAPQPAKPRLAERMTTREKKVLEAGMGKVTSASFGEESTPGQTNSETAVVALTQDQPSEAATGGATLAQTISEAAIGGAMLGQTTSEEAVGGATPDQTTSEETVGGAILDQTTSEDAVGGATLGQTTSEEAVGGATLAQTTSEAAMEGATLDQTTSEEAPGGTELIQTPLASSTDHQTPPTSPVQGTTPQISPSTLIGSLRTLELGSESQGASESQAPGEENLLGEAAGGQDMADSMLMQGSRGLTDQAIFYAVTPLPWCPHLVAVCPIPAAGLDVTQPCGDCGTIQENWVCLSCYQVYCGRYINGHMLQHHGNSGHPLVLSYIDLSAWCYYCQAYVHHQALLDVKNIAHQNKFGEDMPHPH
Outline: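 HDAC6 captured on an anti-HDAC6 antibody-coated plate (2 μg/mL, pH 9.4 carbonate buffer, milk-blocked). HeLa-S3 lysate loaded at 1 mg/mL, 1 h at 4 °C, then washed. 15 min RT preincubation with inhibitor in DMSO; HDAC-Glo reagent added, luminescence read at 30-40 min. Concentrations are final. Background = no-antibody well; values are % activity versus DMSO control.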

[12] = molecular target: Histone deacetylase 2 (Homo sapiens) (UniProt Q92769); experiment: Inhibition of HDAC2 in human HeLa-S3 cell lysates assessed as remaining activity at 4 x 10^-5 M preincubated for 15 mins followed by HDAC-Glo substrate addition measured after 30 to 40 mins by […] relative to control; outline: as §3
[13] = molecular target: Histone deacetylase 2 (Homo sapiens) (UniProt Q92769); experiment: Inhibition of HDAC2 in human HeLa-S3 cell lysates assessed as remaining activity at 8 x 10^-5 M preincubated for 15 mins followed by HDAC-Glo substrate addition measured after 30 to 40 mins by […] relative to control; outline: as §3
[14] = molecular target: Histone deacetylase 1 (Homo sapiens) (UniProt Q13547); experiment: Inhibition of HDAC1 in human HeLa-S3 cell lysates assessed as remaining activity at 4 x 10^-5 M preincubated for 15 mins followed by HDAC-Glo substrate addition measured after 30 to 40 mins by […] relative to control; outline: as §2
[15] = molecular target: Histone deacetylase 3 (Homo sapiens) (UniProt O15379); experiment: Inhibition of HDAC3 in human HeLa-S3 cell lysates assessed as remaining activity at 1 x 10^-5 M preincubated for 15 mins followed by HDAC-Glo substrate addition measured after 30 to 40 mins by […] relative to control; outline: as §1
U-937 [16] = experiment: Cytotoxicity against human U937 cells assessed as cell viability at 3 x 10^-3 M after 44 hrs by MTT assay relative to control; type: functional; conditions: U-937, 44 h, read-out: Activity
U-937 [17] = experiment: Cytotoxicity against human U937 cells assessed as cell viability at 2.5 x 10^-4 M after 44 hrs by MTT assay relative to control; type: functional; conditions: U-937, 44 h, read-out: Activity
U-937 [18] = experiment: Cytotoxicity against human U937 cells assessed as cell viability at 1 x 10^-3 M after 44 hrs by MTT assay relative to control; type: functional; conditions: U-937, 44 h, read-out: Activity
U-937 [19] = experiment: Cytotoxicity against human U937 cells assessed as cell viability at 5 x 10^-4 M after 44 hrs by MTT assay relative to control; type: functional; conditions: U-937, 44 h, read-out: Activity
U-937 [20] = experiment: Cytotoxicity against human U937 cells assessed as cell viability at 4 x 10^-3 M after 44 hrs by MTT assay relative to control; type: functional; conditions: U-937, 44 h, read-out: Activity
U-937 [21] = experiment: Cytotoxicity against human U937 cells assessed as cell viability at 80 uM after 44 hrs in presence of PCI-34051 by MTT assay relative to control; type: functional; conditions: U-937, 44 h, read-out: Activity
U-937 [22] = experiment: Cytotoxicity against human U937 cells assessed as cell viability at 80 uM after 44 hrs by MTT assay relative to control; type: functional; conditions: U-937, 44 h, read-out: Activity
U-937 [23] = experiment: Cytotoxicity against human U937 cells assessed as decrease in cell viability after 44 hrs by MTT assay; type: functional, cell-based; conditions: Homo sapiens, U-937, 44 h
U-937 [24] = experiment: Cytotoxicity against human U937 cells assessed as cell viability at 200 uM after 44 hrs by MTT assay relative to control; type: functional; conditions: U-937, 44 h, read-out: Activity
U-937 [25] = experiment: Cytotoxicity against human U937 cells assessed as cell viability at 5 x 10^-3 M after 44 hrs by MTT assay relative to control; type: functional; conditions: U-937, 44 h, read-out: Activity
U-937 [26] = experiment: Cytotoxicity against human U937 cells assessed as cell viability at 2.5 x 10^-3 M after 44 hrs by MTT assay relative to control; type: functional; conditions: U-937, 44 h, read-out: Activity
U-937 [27] = experiment: Cytotoxicity against human U937 cells assessed as cell viability at 1.25 x 10^-3 M after 44 hrs by MTT assay relative to control; type: functional; conditions: U-937, 44 h, read-out: Activity
U-937 [28] = experiment: Cytotoxicity against human U937 cells assessed as cell viability at 200 uM after 44 hrs in presence of tubastatin by MTT assay relative to control; type: functional; conditions: U-937, 44 h, read-out: Activity

Chain of Histone deacetylase 3 (Homo sapiens) (O15379 whole entry): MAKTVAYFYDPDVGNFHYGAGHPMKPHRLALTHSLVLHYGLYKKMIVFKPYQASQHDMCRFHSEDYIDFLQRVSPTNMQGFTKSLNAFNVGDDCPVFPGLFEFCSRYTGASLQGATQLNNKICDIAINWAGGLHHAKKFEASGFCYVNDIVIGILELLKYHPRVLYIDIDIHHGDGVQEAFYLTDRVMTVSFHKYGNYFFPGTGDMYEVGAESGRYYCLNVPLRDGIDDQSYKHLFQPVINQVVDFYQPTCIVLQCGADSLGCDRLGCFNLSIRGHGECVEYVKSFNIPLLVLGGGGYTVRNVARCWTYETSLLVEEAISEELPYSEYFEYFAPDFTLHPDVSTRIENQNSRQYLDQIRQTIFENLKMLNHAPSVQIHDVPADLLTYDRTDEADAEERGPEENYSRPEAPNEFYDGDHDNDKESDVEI

Work on `O=C(CC[C@@H](CCCC(=O)Nc1ccccc1)Cc1ccccc1)NO` yielded an Activity [1] of 39%, an Activity [2] of 72% and an Activity [3] of 89%. The Activity [4] was 71%, the Activity [5] was 24% and the Activity [6] was 88%. It also gave an Activity [7] of 54%, an Activity [8] of 53% and an Activity [9] of 96%. For the same compound, the Activity [10] was 25%, the Activity [11] was 67% and the Activity [12] was 43%. For the same compound, the Activity [13] was 29%, the Activity [14] was 38% and the Activity [15] was 77%.

For `CN1CCc2c(c3ccccc3n2Cc2ccc(C(=O)NO)cc2)C1` [TUBASTATIN A], the viability at 3000 µM (U-937 [16]) was 19%, the viability at 250 µM (U-937 [17]) was 82% and the viability at 1000 µM (U-937 [18]) was 38%. For the same compound, the viability at 500 µM (U-937 [19]) was 68%, the viability at 4000 µM (U-937 [20]) was 17% and the viability at 80 µM (U-937 [21]) was 13%. The viability at 80 µM (U-937 [22]) was 44% and the EC50 (U-937 [23]) was 83 µM.

Compound `COc1ccc(Cn2ccc3ccc(C(=O)NO)cc32)cc1` has a viability at 200 µM (U-937 [24]) of 62%, a viability at 500 µM (U-937 [19]) of 85% and a viability at 5000 µM (U-937 [25]) of 9%. It also gave a viability at 2500 µM (U-937 [26]) of 50%, a viability at 1250 µM (U-937 [27]) of 71% and a viability at 200 µM (U-937 [28]) of 13%. It also gave an EC50 (U-937 [23]) of 210 µM.
